This experiment has as its target Platelet-activating factor acetylhydrolase 2, cytoplasmic (Homo sapiens) (UniProt Q99487). As to the kind of experiment: covalent labeling of PAFAH2 active-site serine, late-stage follow-up, mechanism study for PAFAH2 inhibitor project, biophysical, LC-MS/MS, purified enzyme (AID 504486). The method, boiled down:
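Read-out: Active-site serine covalent modification, yes or no | Assay system: Purified human recombinant PAFAH2 enzyme | Control set: DMSO-only enzyme sample | Measured by: LC-MS/MS of tryptic peptides, searching for +97.053 Da serine adduct | Incubation: 30 min compound exposure at room temperature | Compound dosing: Single dose, 200 µM final inhibitor, DMSO vehicle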

The source made the active and inactive calls.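 How the source made its calls: active means mass spectrometry shows covalent labeling of the catalytic serine in PAFAH2, a platelet-activating factor hydrolase; inactive means no covalent labeling of that serine detected.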

In the case of `O=C(N1CCCC1)n1ncc(-c2ccc(-c3ccccc3)cc2)n1`, the result was active.

The values above are taken from PubChem BioAssay AID504486 (The Scripps Research Institute Molecular Screening Center, 2011).
